A short description of data set [1]: Selectivity index, ratio of IC50 for neonatal foreskin fibroblasts to IC50 for chloroquine-sensitive Plasmodium falciparum 3D7.
The subject of data set [2] is Plasmodium falciparum. In words: Antimalarial activity against chloroquine-resistant Plasmodium falciparum Dd2 infected in O+ human erythrocytes by [3H]hypoxanthine incorporation assay. The class given is functional, organism-based. The method in brief: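 Parasites cultured in O+ human erythrocytes in RPMI 1640 with 10% heat-inactivated human serum. Synchronous ring-stage infected cells were set at 0.25% parasitemia and 2.5% hematocrit, and growth was measured by [3H]hypoxanthine incorporation. IC50 was taken against DMSO controls by linear interpolation of inhibition curves. Chloroquine served as the internal control. Triplicate wells, at least four separate occasions.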

The nature of data set [3]: Toxicity in neonatal foreskin fibroblasts. The settings on record: Fibroblast. The class given is ADME, cell-based.
For data set [4], the system named is Plasmodium falciparum. The data set can be described thus: Antimalarial activity against chloroquine-sensitive Plasmodium falciparum 3D7 infected in O+ human erythrocytes by [3H]hypoxanthine incorporation assay. The settings on record: 3D7, 3 h. In kind it is functional, organism-based.
Data set [5] is described as follows: Selectivity index, ratio of IC50 for neonatal foreskin fibroblasts to IC50 for chloroquine-resistant Plasmodium falciparum Dd2.
In data set [6] the test system is Plasmodium falciparum. The data set can be described thus: Antimalarial activity against Plasmodium falciparum infected in O+ human erythrocytes assessed as reduction in parasites at ring stage at 50 nM after 48 hrs by Giemsa staining based microscopy. The class given is functional, organism-based. The method, boiled down: (§1)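 Synchronous Dd2-infected erythrocytes at ring (~18 h postinvasion), trophozoite (~26 h) or schizont (~38 h) stage, starting parasitemia 0.2–1.0%, exposed to 50 or 200 nM; DMSO (<0.05%) vehicle controls. Parasitemia counted on Giemsa-stained thin smears over 2–4 days, at least 1,000 erythrocytes by two counters. 48 h means compared by ANOVA; three independent experiments.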

Data set [7] relates to Plasmodium falciparum. The data set can be described thus: Antimalarial activity against Plasmodium falciparum infected in O+ human erythrocytes assessed as reduction in parasites at schizonts stage at 50 nM after 48 hrs by Giemsa staining based microscopy. The class given is functional, organism-based. The method in brief:
as §1

The test system of data set [8] is Plasmodium falciparum. In words: Inhibition of HDAC in Plasmodium falciparum Dd2 infected in O+ human erythrocytes assessed as alteration of histone acetylation at 20 to 500 nM after 3.5 hrs by Westen blot. In kind it is organism-based. The method, boiled down:
(§2)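 Late-trophozoite Dd2-infected erythrocytes (3 x 10^9) treated 3.5 h at 37°C at 20, 100 or 500 nM, DMSO vehicle controls. Saponin lysis, histones acid-extracted in 0.5 M HCl, acetone-precipitated, run on 15% SDS-PAGE (silver stain for loading). Western blot with anti-tetra-acetyl histone H4 antiserum (1:2,000), then HRP anti-rabbit (1:5,000).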

The test system of data set [9] is Plasmodium falciparum. In words: Antimalarial activity against Plasmodium falciparum infected in O+ human erythrocytes assessed as reduction in parasites at schizonts stage at 200 nM after 48 hrs by Giemsa staining based microscopy. In kind it is functional, organism-based. The method in brief:
as §1

Data set [10] has as its system Plasmodium falciparum. The data set can be described thus: Antimalarial activity against Plasmodium falciparum infected in O+ human erythrocytes assessed as reduction in parasites at trophozoites stage at 200 nM after 48 hrs by Giemsa staining based microscopy. In kind it is functional, organism-based. The method in brief: as §1
In data set [11] the test system is Plasmodium falciparum. In words: Antimalarial activity against Plasmodium falciparum infected in O+ human erythrocytes assessed as reduction in parasites at trophozoites stage at 50 nM after 48 hrs by Giemsa staining based microscopy. The class given is functional, organism-based. The method, boiled down: as §1
Data set [12] deals with Plasmodium falciparum. The data set can be described thus: Antimalarial activity against Plasmodium falciparum infected in O+ human erythrocytes assessed as reduction in parasites at ring stage at 200 nM after 48 hrs by Giemsa staining based microscopy. The class given is functional, organism-based. The method in brief:
as §1

Data set [13] is described as follows: Toxicity in human WI38 cells. The class given is cell-based, WI-38.
A short description of data set [14]: Selectivity index, ratio of IC50 for human WI38 cells to IC50 for chloroquine-sensitive Plasmodium falciparum 3D7.
A short description of data set [15]: Selectivity index, ratio of IC50 for human WI38 cells to IC50 for chloroquine-resistant Plasmodium falciparum Dd2.
Data set [16] is described as follows: Toxicity in breast fibroblasts. The settings on record: Fibroblast. The class given is cell-based.
In data set [17] the test system is Plasmodium falciparum. The data set can be described thus: Inhibition of HDAC in Plasmodium falciparum Dd2 infected in O+ human erythrocytes assessed as alteration of histone acetylation at 500 nM after 3.5 hrs by Westen blot. In kind it is organism-based. The method, boiled down: as §2
Data set [18] relates to Plasmodium falciparum. The data set can be described thus: Antimalarial activity against Plasmodium falciparum. In kind it is functional, organism-based. The method, boiled down: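 Dd2 and 3D7 grown in O-positive human erythrocytes, RPMI 1640 with 10% heat-inactivated human serum. Synchronous ring-stage infected cells, 0.25% parasitemia, 2.5% hematocrit; growth read as [3H]hypoxanthine incorporation versus DMSO controls. IC50 taken by linear interpolation of inhibition curves. Chloroquine as internal control; triplicate wells, at least four separate occasions.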

A short description of data set [19]: Selectivity index, ratio of IC50 for african green monkey (Cercopithecus aethiops) Vero cells to IC50 for chloroquine-resistant Plasmodium falciparum W2. In kind it is toxicity, cell-based. The settings on record: read-out: Ratio IC50.
A short description of data set [20]: Selectivity index, ratio of IC50 for african green monkey (Cercopithecus aethiops) Vero cells to IC50 for chloroquine-sensitive Plasmodium falciparum D6. The class given is toxicity, cell-based. The settings on record: read-out: Ratio IC50.
Data set [21] deals with Plasmodium falciparum. The data set can be described thus: Antimalarial activity against chloroquine-resistant Plasmodium falciparum W2 infected in O+ human erythrocytes by [3H]hypoxanthine incorporation assay. The class given is functional, organism-based.
For data set [22], the system named is Plasmodium falciparum. The data set can be described thus: Antimalarial activity against chloroquine-sensitive Plasmodium falciparum D6 infected in O+ human erythrocytes by [3H]hypoxanthine incorporation assay. The class given is functional, organism-based.
Data set [23] in a line: Toxicity in african green monkey Vero cells. The settings on record: African green monkey (Chlorocebus sabaeus). The class given is cell-based.

Each structure is given as a SMILES string. The source made the active and inactive calls. No cut-off for these calls is given here. Bounds are passed on as bounds.

As for `O=C(CCCCC[C@H](NC(=O)c1cc2ccccc2[nH]1)C(=O)NCc1ccccc1)NO`, the “Ratio IC50” value is 37 in [1] and 20 in data set [5]. The IC50 with Plasmodium falciparum [2] is 63 nM; in [3], 1260 nM; in the data set with Plasmodium falciparum [4], 34 nM.
Take `CN(C)c1ccc(C(=O)N[C@@H](CSCCCC(=O)NO)C(=O)NC2CCCc3ccccc32)cc1` (stereo not given in full): the figures for the IC50 (in the data set on Plasmodium falciparum [2]; in data set [3]) were 305 nM and 2200 nM, respectively. The “Ratio IC50” value in [5] was 7.
The like results for `O=C(CCCSC[C@H](NC(=O)c1ccc(Br)cc1)C(=O)NCc1ccccc1)NO` were, in that order, 125 nM, 830 nM and 13.
For the molecule `O=C(CCCCC[C@H](NC(=O)c1cc2ccccc2[nH]1)C(=O)Nc1cccc2cccnc12)NO`, the inhibition entry in the data set with Plasmodium falciparum [6], with Plasmodium falciparum [7], with Plasmodium falciparum [8], in the data set with Plasmodium falciparum [9], with Plasmodium falciparum [10] and in the data set on Plasmodium falciparum [11] was “Active” throughout. Moreover, the inhibition result in the data set with Plasmodium falciparum [12] was “Active”. The “Ratio IC50” value is reported as 26 in data set [1] and 10 in data set [5]. Moreover, the values for the IC50 (in the data set on Plasmodium falciparum [2]; in data set [3]; with Plasmodium falciparum [4]) were 33 nM, 337 nM and 13 nM, respectively.
For the molecule `Nc1ccccc1NC(=O)c1ccc(CNC(=O)OCc2cccnc2)cc1` [ENTINOSTAT], the IC50 in data set [13] was over 20000 nM; in data set [16], 20000 nM; in the data set on Plasmodium falciparum [2], 7800 nM; in the data set on Plasmodium falciparum [4], 8300 nM. For the same molecule, the values for the selectivity ratio in data set [14] and in data set [15] were over 2.4 and over 2.6, respectively.
For `CN(C)c1ccc(C(=O)N[C@@H](CSCCCC(=O)NO)C(=O)Nc2ccc(-c3ccccc3)cc2)cc1`, the IC50 came out at 128 nM with Plasmodium falciparum [2] and 320 nM in data set [3]. In addition, the “Ratio IC50” value in data set [5] is 3.
Take `CN(C)c1ccc(C(=O)N[C@@H](CCCCCC(=O)NO)C(=O)Nc2cccc3cccnc23)cc1`: the “Ratio IC50” value in data set [1] came to 30; in data set [5], 8. Further, the IC50 turned out to be 71 nM in the data set on Plasmodium falciparum [2], 570 nM in data set [3] and 19 nM with Plasmodium falciparum [4].
Take `CC(/C=C/C(=O)NO)=C\[C@@H](C)C(=O)c1ccc(N(C)C)cc1` [TRICHOSTATIN]: the inhibition result in the data set on Plasmodium falciparum [17], in the data set on Plasmodium falciparum [9], in the data set with Plasmodium falciparum [10] and in the data set with Plasmodium falciparum [12] was “Active” each time. In addition, the “Ratio IC50” value in data set [1] is recorded as 18; in data set [5], 25. Further, the IC50 with Plasmodium falciparum [2] is 8 nM; in data set [3] it was 200 nM; with Plasmodium falciparum [4] it was 11 nM.
In the case of `O=C(/C=C/c1ccccc1)N[C@@H](CCCCCC(=O)NO)C(=O)Nc1cccc2cccnc12`, the inhibition result with Plasmodium falciparum [6], in the data set on Plasmodium falciparum [7], in the data set with Plasmodium falciparum [8], in the data set on Plasmodium falciparum [9], in the data set on Plasmodium falciparum [10] and in the data set with Plasmodium falciparum [11] was “Active” throughout. Besides, the inhibition entry with Plasmodium falciparum [12] is “Active”. Also, the “Ratio IC50” value is recorded as 83 in [1] and 32 in data set [5]. The IC50 in the data set on Plasmodium falciparum [2] turned out to be 39 nM; in data set [3] it was 1240 nM; with Plasmodium falciparum [4], 15 nM.
With `CC(NC(=O)c1ccccc1/N=C/c1c(O)ccc2ccccc12)c1ccccc1` (stereo not given) [SIRTINOL], the entries for the “Ratio IC50” value in [1] and in [5] were 1.9 and 2.7, respectively. Moreover, the IC50 with Plasmodium falciparum [2] is 9100 nM; in data set [3], over 25000 nM; in the data set with Plasmodium falciparum [4], 12900 nM.
Regarding `O=C(/C=C/c1ccccc1)N[C@@H](CCCCCC(=O)NO)C(=O)NCc1ccccc1`, the “Ratio IC50” value in [1] stood at 118; in data set [5] it was 39. Moreover, the IC50 was 102 nM in the data set on Plasmodium falciparum [2], 4010 nM in [3] and 34 nM in the data set with Plasmodium falciparum [4].
The molecule `O=C(CCCCCCCC(=O)NO)NO` [AZELAIC BIS HYDROXAMIC ACID] came in with an IC50 with Plasmodium falciparum [18] of 3200 nM.
As to `O=C(CCCCCCC(=O)NO)NO` [SUBEROHYDROXAMIC ACID], the selectivity ratio in data set [19] and in [20] was over 21 each time. Moreover, the IC50 was 1780 nM in the data set with Plasmodium falciparum [21], 940 nM with Plasmodium falciparum [22] and over 20000 nM in [23].
For `O=C(/C=C\c1ccccc1)N[C@@H](CSCCCC(=O)NO)C(=O)NCc1ccccc1`, the IC50 in the data set on Plasmodium falciparum [2] came out at 339 nM; in [3], 800 nM. Also, the “Ratio IC50” value in data set [5] is given as 2.
For `CC(C)(C)OC(=O)N[C@@H](CCCCCS)C(=O)NC1CCCC1`, the IC50 was found to be 19900 nM in the data set on Plasmodium falciparum [2] and 15200 nM in the data set on Plasmodium falciparum [4].
With `O=C(CCCCC[C@H](NC(=O)c1ccc(Br)cc1)C(=O)NCc1ccccc1)NO`, the “Ratio IC50” value stood at 64 in data set [1] and 17 in [5]. Moreover, the half-inhibitory concentration (IC50) was found to be 334 nM in the data set with Plasmodium falciparum [2], 5860 nM in data set [3] and 91 nM with Plasmodium falciparum [4].
As for `O=C(CCCCC[C@H](NC(=O)OCc1ccccc1)C(=O)Nc1ccc(-c2ccccc2)cc1)NO`, the entries for the “Ratio IC50” value in data set [1] and in data set [5] were 76 and 21, respectively. Moreover, the IC50 in the data set with Plasmodium falciparum [2] came out at 105 nM; in data set [3] it was 2200 nM; in the data set on Plasmodium falciparum [4] it was 29 nM.
As for `CN(C)c1ccc(C(=O)N[C@@H](CSCCCC(=O)NO)C(=O)NCc2ccccc2)cc1`, the IC50 worked out at 169 nM in the data set with Plasmodium falciparum [2] and 350 nM in [3]. Further, in [5], the “Ratio IC50” value is on record as 2.
Turning to `O=C(CCCCC[C@H](NC(=O)c1ccc(Br)cc1)C(=O)Nc1ccc(-c2ccccc2)cc1)NO`, the entries for the “Ratio IC50” value in [1] and in data set [5] were 9 and 5, respectively. For the same molecule, the IC50 with Plasmodium falciparum [2] was determined as 41 nM; in [3], 190 nM; with Plasmodium falciparum [4] it was 22 nM.
As to `CN(C)c1ccc(NC(=O)[C@H](CSCCCC(=O)NO)NC(=O)c2ccc(N(C)C)cc2)cc1`, the results for the IC50 (with Plasmodium falciparum [2]; in data set [3]) were 48 nM and 600 nM, respectively. Further, the “Ratio IC50” value in data set [5] was 12.

What is called IC50 is the point on the concentration scale where inhibition reaches its midpoint.

The record behind these values is ChEMBL document CHEMBL1255291, “Potent antimalarial activity of histone deacetylase inhibitor analogues” (Antimicrob Agents Chemother, 2008).
